≈ marks a conversion by molar mass, not a printed value. A value given as a limit tells only on which side of the number the result lay.

Assay [1] relates to Acinetobacter baumannii. Kind of assay: Antibacterial activity against Acinetobacter baumannii NCTC 13301 producing OXA-23/51 infected in sc dosed Swiss albino mouse administered 1 hr post infection and measured upto 7 days. The settings on record: for ED90 / ED50: NCTC 13301, 168 h, time <= 7 day; for ED50: read-out: PD50. It is filed as functional. The essentials:
(§1)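 Peritonitis model: male and female Swiss albino mice infected intraperitoneally with 3.5×10^5 to 3×10^6 CFU/mouse in 5% hog gastric mucin (lethal to untreated mice within 24 h). […] Survival followed 7 days; PD50/PD90 by probit analysis.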

The test system of assay [2] is Acinetobacter baumannii. Kind of assay: Antibacterial activity against Acinetobacter baumannii SL04 producing OXA-23/51 infected in Swiss mouse model of neutropenic lung infection.
For assay [3], the system named is Acinetobacter baumannii. The assay can be described thus: Antibacterial activity against Acinetobacter baumannii NCTC 13303 producing OXA-26/51 infected in sc dosed Swiss albino mouse administered 1 hr post infection and measured upto 7 days. Conditions: NCTC 13303, 168 h; for ED50: read-out: PD50.
In assay [4] the test system is Acinetobacter baumannii. The assay can be described thus: Antibacterial activity against Acinetobacter baumannii PR476 producing OXA-24/40 by broth microdilution method. Type of assay: functional. For orientation: In broth dilution the organism is exposed to a series of concentrations in liquid medium.
For assay [5], the system named is Acinetobacter baumannii. The assay can be described thus: Antibacterial activity against Acinetobacter baumannii NCTC 13303 producing OXA-26/51 infected in sc dosed Swiss albino mouse administered 1 hr post infection and measured upto 7 days. It is filed as functional. Conditions: NCTC 13303, 168 h, time <= 7 day. The essentials: as §1
Assay [6] has as its system Acinetobacter baumannii. Kind of assay: Antibacterial activity against Acinetobacter baumannii SL46 producing OXA-23/51 infected in sc dosed Swiss albino mouse administered 1 hr post infection and measured upto 7 days. Type of assay: functional. Conditions: SL46, 168 h, time <= 7 day. In a few lines:
as §1

For assay [7], the system named is Acinetobacter baumannii. The assay can be described thus: Antibacterial activity against Acinetobacter baumannii SL04 producing OXA-23/51 infected in Swiss mouse model of neutropenic lung infection assessed as reduction in log10CFU at 50 mg/kg.
The test system of the next assay is Escherichia coli. Kind of assay: Antibacterial activity against Escherichia coli DH10B transfected with pBC SK (-) OXA-48 by broth microdilution method. Type of assay: functional.
The test system of assay [8] is Klebsiella pneumoniae. The assay can be described thus: Antibacterial activity against Klebsiella pneumoniae 660/1568 producing KPC-3 by broth microdilution method. It is filed as functional.
The subject of assay [9] is Klebsiella pneumoniae. The assay can be described thus: Antibacterial activity against Klebsiella pneumoniae 977/1916 producing KPC-3 by broth microdilution method. It is filed as functional.
Assay [10] deals with Acinetobacter baumannii. Kind of assay: Antibacterial activity against ADC deleted Acinetobacter baumannii transfected with pWH1266 producing OXA-24/40 by broth microdilution method. Type of assay: functional.
In assay [11] the test system is Acinetobacter baumannii. Kind of assay: Antibacterial activity against Acinetobacter baumannii SL46 producing OXA-23/51 infected in sc dosed Swiss albino mouse administered 1 hr post infection and measured upto 7 days. The settings on record: SL46, 168 h.

COLISTIN: the PD50 with Acinetobacter baumannii [1] (time <= 7.0 day) came to 16.6 mg/kg.

For `CN(C)c1cc(NC(=O)CNC(C)(C)C)c(O)c2c1C[C@H]1C[C@H]3[C@H](N(C)C)C(O)=C(C(N)=O)C(=O)[C@@]3(O)C(O)=C1C2=O` [TIGECYCLINE], in the assay with Acinetobacter baumannii [1], the ED90 is more than 6.25 mg/kg and the ED50 was more than 6.25 mg/kg. Besides, the MIC in the assay on Acinetobacter baumannii [2] is 4 µg/mL (≈ 6.83 µM). Besides, in the assay on Acinetobacter baumannii [3], the ED90 is more than 6.25 mg/kg and the ED50 was more than 6.25 mg/kg.

`CO/N=C(\C(=O)N[C@@H]1C(=O)N2C(C(=O)[O-])=C(C[N+]3(C)CCCC3)CS[C@H]12)c1csc(N)n1` registered a minimum inhibitory concentration (MIC) with Acinetobacter baumannii [4] of 1 µg/mL (≈ 2.08 µM). Further, the ED90 in the assay on Acinetobacter baumannii [1] was more than 100 mg/kg; in the assay on Acinetobacter baumannii [5], 50 mg/kg; with Acinetobacter baumannii [6], 50 mg/kg. The ED50 in the assay with Acinetobacter baumannii [1] is more than 100 mg/kg; in the assay on Acinetobacter baumannii [5] (read-out: PD50), 50 mg/kg; in the assay with Acinetobacter baumannii [6] (read-out: PD50) it was 50 mg/kg. The Activity with Acinetobacter baumannii [7] is 0.98 log10CFU.

For `C[C@@H](O)[C@H]1C(=O)N2C(C(=O)O)=C(S[C@@H]3CN[C@H](C(=O)N(C)C)C3)[C@H](C)[C@H]12` [MEROPENEM], the minimal inhibitory concentration (MIC) was 8 µg/mL (≈ 20.9 µM) against Escherichia coli; 2 µg/mL (≈ 5.22 µM) against Klebsiella pneumoniae [8]; 1 µg/mL (≈ 2.61 µM) against Klebsiella pneumoniae [9]; 0.25 µg/mL (≈ 0.652 µM) with Acinetobacter baumannii [4]; more than 16 µg/mL in the assay with Acinetobacter baumannii [10]; 64 µg/mL (≈ 167 µM) with Acinetobacter baumannii [2]. In addition, the ED90 with Acinetobacter baumannii [1] amounted to 25 mg/kg; in the assay with Acinetobacter baumannii [11], 50 mg/kg; in the assay on Acinetobacter baumannii [3], 50 mg/kg. Further, the values for the ED50 in the assay with Acinetobacter baumannii [1], with Acinetobacter baumannii [11] (read-out: PD50) and in the assay with Acinetobacter baumannii [3] were 25 mg/kg, 50 mg/kg and 50 mg/kg, respectively.

Consider `C[C@@H](O)[C@H]1C(=O)N2C(C(=O)O)=C(SCCNC=N)C[C@H]12` [IMIPENEM ANHYDROUS], for which the MIC against Acinetobacter baumannii [2] amounted to 64 µg/mL (≈ 214 µM).

What is called MIC is the smallest concentration in the dilution series that meets the test's criterion for growth inhibition. Low values mean a more susceptible organism, high ones a less susceptible organism.

(Values after ChEMBL document CHEMBL5247575 (J Med Chem, 2018).)
